{"source": "ChEMBL document CHEMBL4346702", "about": "“Development of CXCR4 modulators based on the lead compound RB-108” (Eur J Med Chem, 2019)", "key": {"[1]": {"molecular_target": "C-X-C chemokine receptor type 4 (Homo sapiens) (UniProt P61073)", "sequence (P61073 whole entry)": "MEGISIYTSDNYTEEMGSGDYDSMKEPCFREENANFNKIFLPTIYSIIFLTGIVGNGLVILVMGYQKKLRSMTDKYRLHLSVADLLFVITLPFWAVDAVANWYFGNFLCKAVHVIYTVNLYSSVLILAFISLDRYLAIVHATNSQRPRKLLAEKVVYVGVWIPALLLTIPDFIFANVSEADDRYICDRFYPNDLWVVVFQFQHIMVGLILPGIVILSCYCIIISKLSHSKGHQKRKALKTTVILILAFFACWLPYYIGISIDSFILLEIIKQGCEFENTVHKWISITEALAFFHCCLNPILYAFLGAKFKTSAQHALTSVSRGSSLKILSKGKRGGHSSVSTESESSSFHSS", "experiment": "(§1) Competitive inhibition of biotinylated TN14003 binding to CXCR4 in human MDA-MB-231 cells preincubated for 10 mins followed by biotinylated-TN14003 addition measured after 30 mins by streptavidin-rhodamine staining based fluorescence microscopic analysis", "type": "cell-based", "in_short": "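MDA-MB-231 cells, 2 × 10⁴ per well, seeded two days ahead. Compound (1, 10, 100 or 1000 nM) added for 10 min at room temperature, then fixed in ice-cold 4% paraformaldehyde and rehydrated in PBS. Biotinylated TN14003 0.05 μg/mL for 30 min at RT, PBS washes, streptavidin-rhodamine (1:150) 30 min at RT. Read by fluorescence microscopy. EC = lowest concentration reducing rhodamine staining versus control.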"}, "[2]": {"molecular_target": "C-X-C chemokine receptor type 4 (Homo sapiens) (UniProt P61073)", "experiment": "Inhibition of CXCR4-mediated chemotaxis in human MDA-MB-231 cells assessed as reduction in CXCL12alpha-induced cell invasion at 100 nM incubated for 22 hrs by hematoxylin/eosin dye-based matrigel assay relative to control", "in_short": "(§2)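 Matrigel invasion chamber with MDA-MB-231 cells. Compound (100 nM) added to cells before seeding in the top chamber; CXCL12α 200 ng/mL in the bottom chamber as chemoattractant, serum-free medium. Incubated 22 h. Non-invading cells swabbed off; invaded cells fixed in methanol and H&E stained, then counted. Inhibition relative to untreated invasion.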"}, "Mus musculus [3]": {"test_system": "Mus musculus", "experiment": "Antiinflammatory activity in C57BL/6J mouse assessed as inhibition of carrageenan-induced paw edema at 10 mg/kg, ip daily dosed 30 mins after carrageenan challenge and measured 74 hrs carrageenan challenge and 2 hrs post last dose by caliper method relative to control", "type": "functional", "in_short": "(§3)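 Female C57BL/6J mice, five per group; 50 μL λ-carrageenan (1% w/v in saline) injected subcutaneously into one hind paw, 50 μL saline into the other as non-inflamed control. Vehicle-only i.p. controls. Sacrifice 74 h after challenge and 2 h after last dose. Paw thickness measured palm to back with caliper. Edema = injected minus contralateral paw. Suppression % = treated versus control group.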"}, "[4]": {"molecular_target": "C-X-C chemokine receptor type 4 (Homo sapiens) (UniProt P61073)", "experiment": "Inhibition of CXCR4-mediated chemotaxis in human MDA-MB-231 cells assessed as reduction in CXCL12alpha-induced cell invasion incubated for 22 hrs by hematoxylin/eosin dye-based matrigel assay relative to control", "conditions": "concentration not given here", "in_short": "as §2"}, "[5]": {"molecular_target": "C-X-C chemokine receptor type 4 (Homo sapiens) (UniProt P61073)", "experiment": "as §1, with “Potency index, Ratio of EC for AMD3100 to EC for test compound for” for “Competitive”", "type": "cell-based"}, "Mus musculus [6]": {"test_system": "Mus musculus", "experiment": "Antiinflammatory activity in C57BL/6J mouse assessed as reduction in carrageenan-induced accumulation of inflammatory cells in paw tissue at 10 mg/kg, ip daily dosed 30 mins after carrageenan challenge and measured 74 hrs carrageenan challenge and 2 hrs post last dose by H and E staining based histopathological analysis", "type": "functional, organism-based"}, "Mus musculus [7]": {"test_system": "Mus musculus", "experiment": "Antiinflammatory activity against carrageenan-induced paw oedema in C57BL/6J mouse assessed as hind paw thickness at 10 mg/kg, ip daily dosed 30 mins after carrageenan challenge and measured 74 hrs carrageenan challenge and 2 hrs post last dose by caliper method (reference value: 3.05 millimeter)", "type": "functional", "in_short": "as §3"}, "MCF-10A": {"test_system": "MCF-10A", "experiment": "Cytotoxicity against human MCF10A cells at 100 uM incubated for 24 hrs by CellTiter-96AQ based MTT assay", "type": "cell-based", "in_short": "(§4)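 Cells seeded at 3000 per well and grown 24 h at 37 °C in CO₂. Treated with compound for 24 h at 37 °C, top concentration 100 μM. CellTiter 96AQ reagent added for 2 h more, then absorbance read at 490 nm.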"}, "[8]": {"experiment": "Tmax in Sprague-Dawley rat at 10 mg/kg, ig measured for 5 min to 6 hrs by LC/MS/MS analysis", "type": "ADME, organism-based", "conditions": "in vivo, po", "in_short": "(§5)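 Two male SD rats given 10 mg/kg intragastrically in 10% DMSO/90% PBS. Blood drawn at 5, 15, 30 min and 1, 2, 4, 6 h, centrifuged 4000 rpm for 5 min at 4 °C. Protein precipitation, then LC/MS/MS in SRM mode with internal standard. Parameters from noncompartmental analysis of plasma concentration-time data.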"}, "SK-BR-3": {"test_system": "SK-BR-3", "experiment": "Cytotoxicity against human SKBR3 cells at 100 uM incubated for 24 hrs by CellTiter-96AQ based MTT assay", "type": "cell-based", "conditions": "sk-br-3, 24 h", "in_short": "as §4"}, "MDA-MB-231": {"test_system": "MDA-MB-231", "experiment": "Cytotoxicity against human MDA-MB-231 cells at 100 uM incubated for 24 hrs by CellTiter-96AQ based MTT assay", "type": "cell-based", "conditions": "mda-mb-231, 24 h", "in_short": "as §4"}, "Mus musculus [9]": {"test_system": "Mus musculus", "experiment": "Antiinflammatory activity against carrageenan-induced paw oedema in C57BL/6J mouse assessed as paw swollen thickness at 10 mg/kg, ip daily dosed 30 mins after carrageenan challenge and measured 74 hrs carrageenan challenge and 2 hrs post last dose by caliper method (reference value: 0.68 millimeter)", "type": "functional", "in_short": "as §3"}, "Mus musculus [10]": {"test_system": "Mus musculus", "experiment": "Antiinflammatory activity in C57BL/6J mouse assessed as reduction of carrageenan-induced inflammation and tissue damage in paw by measuring edema volume and thickness at 10 mg/kg, ip daily dosed 30 mins after carrageenan challenge and measured 74 hrs carrageenan challenge and 2 hrs post last dose by H and E staining based histopathological analysis", "type": "functional, organism-based"}, "[11]": {"experiment": "Half life in Sprague-Dawley rat at 10 mg/kg, ig measured for 5 min to 6 hrs by LC/MS/MS analysis", "type": "ADME, organism-based", "conditions": "in vivo, po", "in_short": "as §5"}}, "note": "Activity calls are given as the source filed them. The calls are words filed in the database; no cut-off is given here."}
{"smiles": "O=C(NCc1ccc(CNS(=O)(=O)c2ccc(F)cc2)cc1)c1ccc(F)cc1", "values": [{"measurement": "EC", "setting": "[1]", "result": 1, "unit": "nM"}]}
{"smiles": "O=C(NCc1ccc(CNS(=O)(=O)c2cccc(C(F)(F)F)c2)cc1)c1ccc(F)cc1", "values": [{"measurement": "EC", "setting": "[1]", "result": 100, "unit": "nM"}, {"measurement": "inhibition", "setting": "[2]", "result": 93, "unit": "%"}, {"measurement": "inhibition in vivo at 10 mg/kg", "setting": "Mus musculus [3]", "result": 20, "unit": "%"}]}
{"smiles": "O=C(NCc1ccc(CNS(=O)(=O)c2cccc3ccccc23)cc1)c1ccc(F)cc1", "values": [{"measurement": "EC", "setting": "[1]", "result": 1000, "unit": "nM"}]}
{"smiles": "O=C(NCc1ccc(CNS(=O)(=O)c2ccccc2Cl)cc1)c1ccc(F)cc1", "values": [{"measurement": "EC", "setting": "[1]", "result": 1000, "unit": "nM"}]}
{"smiles": "O=C(NCc1ccc(CNS(=O)(=O)c2ccc([N+](=O)[O-])cc2)cc1)c1ccc(F)cc1", "values": [{"measurement": "EC", "setting": "[1]", "result": 1000, "unit": "nM"}]}
{"smiles": "Cc1ccc(S(=O)(=O)NCc2ccc(CNC(=O)c3ccc(F)cc3)cc2)cc1", "values": [{"measurement": "inhibition", "setting": "[4]", "result": 65, "unit": "%"}, {"measurement": "inhibition in vivo at 10 mg/kg", "setting": "Mus musculus [3]", "result": 30, "unit": "%"}]}
{"smiles": "O=C(NCc1ccc(CNS(=O)(=O)c2ccc(Cl)cc2)cc1)c1ccc(F)cc1", "values": [{"measurement": "EC", "setting": "[1]", "result": 100, "unit": "nM"}]}
{"smiles": "O=C(NCc1ccc(CNS(=O)(=O)c2cccc(Cl)c2)cc1)c1ccc(F)cc1", "values": [{"measurement": "EC", "setting": "[1]", "result": 1, "unit": "nM"}, {"measurement": "inhibition", "setting": "[2]", "result": 95, "unit": "%"}, {"measurement": "inhibition in vivo at 10 mg/kg", "setting": "Mus musculus [3]", "result": 20, "unit": "%"}]}
{"smiles": "O=C(NCc1ccc(CNS(=O)(=O)c2ccc(CN3CCCC3)cc2)cc1)c1ccc(F)cc1", "values": [{"measurement": "EC", "setting": "[1]", "result": 1, "unit": "nM"}, {"measurement": "inhibition", "setting": "[2]", "result": 92, "unit": "%"}, {"measurement": "Ratio", "setting": "[5]", "result": 1000}, {"measurement": "inhibition in vivo at 10 mg/kg", "setting": "Mus musculus [3]", "result": 20, "unit": "%"}]}
{"smiles": "O=C(NCc1ccc(CNS(=O)(=O)c2cccc(F)c2)cc1)c1ccc(F)cc1", "values": [{"measurement": "EC", "setting": "[1]", "result": 1000, "unit": "nM"}]}
{"smiles": "O=C(NCc1ccc(CNS(=O)(=O)c2ccccc2F)cc1)c1ccc(F)cc1", "values": [{"measurement": "EC", "setting": "[1]", "result": 10, "unit": "nM"}]}
{"smiles": "Cc1ccccc1S(=O)(=O)NCc1ccc(CNC(=O)c2ccc(F)cc2)cc1", "values": [{"measurement": "EC", "setting": "[1]", "result": 100, "unit": "nM"}]}
{"smiles": "Cc1cccc(S(=O)(=O)NCc2ccc(CNC(=O)c3ccc(F)cc3)cc2)c1", "values": [{"measurement": "EC", "setting": "[1]", "result": 1, "unit": "nM"}]}
{"smiles": "Cc1ccc(S(=O)(=O)NCc2ccc(CNC(=O)c3ccc(F)nc3)cc2)cc1", "values": [{"measurement": "EC", "setting": "[1]", "result": "> 1000", "unit": "nM"}]}
{"smiles": "O=C(NCc1ccc(CNS(=O)(=O)c2cccnc2)cc1)c1ccc(F)cc1", "values": [{"measurement": "EC", "setting": "[1]", "result": 1000, "unit": "nM"}]}
{"smiles": "O=C(NCc1ccc(CNS(=O)(=O)c2ccc(F)c(F)c2)cc1)c1ccc(F)cc1", "values": [{"measurement": "EC", "setting": "[1]", "result": 10, "unit": "nM"}]}
{"smiles": "O=C(NCc1ccc(CNS(=O)(=O)c2ccc3c(c2)CCO3)cc1)c1ccc(F)cc1", "values": [{"measurement": "inhibition", "setting": "Mus musculus [6]", "result": "Active"}, {"measurement": "EC", "setting": "[1]", "result": 10, "unit": "nM"}, {"measurement": "Activity", "setting": "Mus musculus [7]", "result": 2.64, "unit": "mm"}, {"measurement": "Activity", "setting": "MCF-10A", "result": "Non-Toxic"}, {"measurement": "Tmax", "setting": "[8]", "result": 0.25, "unit": "h"}, {"measurement": "inhibition", "setting": "[2]", "result": 83, "unit": "%"}, {"measurement": "Activity", "setting": "SK-BR-3", "result": "Non-Toxic"}, {"measurement": "Activity", "setting": "MDA-MB-231", "result": "Non-Toxic"}, {"measurement": "Activity", "setting": "Mus musculus [9]", "result": 0.21, "unit": "mm"}, {"measurement": "inhibition", "setting": "Mus musculus [10]", "result": "Active"}, {"measurement": "inhibition in vivo at 10 mg/kg", "setting": "Mus musculus [3]", "result": 43, "unit": "%"}, {"measurement": "t1/2", "setting": "[11]", "result": 4.77, "unit": "h"}]}
{"smiles": "CCN(CC)Cc1ccc(S(=O)(=O)NCc2ccc(CNC(=O)c3ccc(F)cc3)cc2)cc1", "values": [{"measurement": "EC", "setting": "[1]", "result": 1, "unit": "nM"}, {"measurement": "Ratio", "setting": "[5]", "result": 1000}]}
{"smiles": "Cc1ccc(S(=O)(=O)NCc2ccc(CNC(=O)c3ccc(F)cn3)cc2)cc1", "values": [{"measurement": "EC", "setting": "[1]", "result": 1000, "unit": "nM"}]}
{"smiles": "O=C(NCc1ccc(CNS(=O)(=O)c2ccc(CN3CCOCC3)cc2)cc1)c1ccc(F)cc1", "values": [{"measurement": "EC", "setting": "[1]", "result": 10, "unit": "nM"}, {"measurement": "inhibition", "setting": "[2]", "result": 82, "unit": "%"}, {"measurement": "Ratio", "setting": "[5]", "result": 100}, {"measurement": "inhibition in vivo at 10 mg/kg", "setting": "Mus musculus [3]", "result": 20, "unit": "%"}]}
{"smiles": "O=C(NCc1ccc(CNS(=O)(=O)c2ccc(-c3ccc(F)cc3)cc2)cc1)c1ccc(F)cc1", "values": [{"measurement": "EC", "setting": "[1]", "result": 100, "unit": "nM"}]}
